Experimental data gathered from unrelated publications.
Each line is one published result; the experiments were not run side by side.
Target: cGMP-dependent protein kinase 2 (PRKG2, Homo sapiens, UniProt Q13237)
Residues used in one study (Q13237 1-762): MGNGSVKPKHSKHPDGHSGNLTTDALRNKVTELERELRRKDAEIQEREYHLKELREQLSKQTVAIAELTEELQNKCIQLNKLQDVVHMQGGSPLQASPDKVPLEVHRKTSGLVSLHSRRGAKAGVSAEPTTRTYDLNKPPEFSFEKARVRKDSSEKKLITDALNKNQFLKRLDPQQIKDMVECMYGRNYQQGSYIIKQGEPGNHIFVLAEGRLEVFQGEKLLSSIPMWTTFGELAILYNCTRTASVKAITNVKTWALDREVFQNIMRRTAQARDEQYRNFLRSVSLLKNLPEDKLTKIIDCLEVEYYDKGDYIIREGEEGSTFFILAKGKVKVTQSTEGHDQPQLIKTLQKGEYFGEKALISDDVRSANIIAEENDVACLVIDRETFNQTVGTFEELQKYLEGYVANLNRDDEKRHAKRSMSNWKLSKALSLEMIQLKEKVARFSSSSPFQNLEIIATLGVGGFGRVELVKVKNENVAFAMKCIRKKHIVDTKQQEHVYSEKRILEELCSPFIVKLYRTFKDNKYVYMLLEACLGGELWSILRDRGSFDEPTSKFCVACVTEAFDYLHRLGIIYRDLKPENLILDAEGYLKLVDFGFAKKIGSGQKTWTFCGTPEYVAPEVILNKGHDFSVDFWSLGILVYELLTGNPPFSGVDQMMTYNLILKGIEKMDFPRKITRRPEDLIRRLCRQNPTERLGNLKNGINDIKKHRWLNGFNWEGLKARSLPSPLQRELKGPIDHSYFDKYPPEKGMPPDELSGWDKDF

SMILES | assay | conditions | remaining binding
COc1ccnn2ncc(-c3ccnc(N(C)C)n3)c12 | binding | 1 µM | 100%
O=C(O)c1cc(-c2ccc(C3CCNCC3)cc2)c2ccc(-c3ccc(C(F)(F)F)cc3)cc2c1 | cell-free assay, competition with immobilised ligand | 1 µM | 79%
Cc1cnc(Nc2ccc(C(=O)N3CCC(N4CCCC4)CC3)cc2)nc1-c1cc2ccccc2s1 | binding, competition with immobilised ligand | 1 µM | 2.8%
F[C@@H]1CCN(c2nccc(-c3cnn4ncccc34)n2)C1 | binding | 1 µM | 93%
O=C(c1ccc(Nc2ncc(Cl)c(-c3ccc(Cl)s3)n2)cc1)N1CCC(N2CCCC2)CC1 | binding, competition with immobilised ligand | 1 µM | 42%
CCS(=O)(=O)c1cc2cc(C[C@@](O)(CC(C)(C)c3ccc(F)cc3C(N)=O)C(F)(F)F)[nH]c2cn1 | cell-free assay, competition with immobilised ligand | 1 µM | 86%
COc1cnc(Nc2cccc(S(N)(=O)=O)c2)nc1N1CCN(c2ccccc2)CC1 | binding, competition with immobilised ligand | 1 µM | 92%
CNCc1ccccc1-c1csc([C@H](C)Nc2nc(C)nc3cc(OC)c(OC)cc23)c1 | cell-free assay, competition with immobilised ligand | 1 µM | 93%
Cc1cnn2ncc(-c3ccnc(N(C)C)n3)c2c1 | binding | 1 µM | 98%
CCC(=N\O)/C(C)=C/c1ccc(F)cc1 | cell-free assay, competition with immobilised ligand | 1 µM | 79%
O=C(NCCCN1CCOCC1)c1ccc(Nc2nccc(-c3cc4ccccc4s3)n2)cc1 | binding, competition with immobilised ligand | 1 µM | 43%
O=C(Nc1c[nH]nc1C(=O)NC1CCNCC1)c1cc(F)cc(F)c1 | binding, competition with immobilised ligand | 1 µM | 91%
FC(F)(F)Oc1cccc(-c2cnc3ccc(-c4ccncc4)nn23)c1 | cell-free assay, competition with immobilised ligand | 5 µM | 88%
CN(C)c1ncc(F)c(-c2cnn3ncccc23)n1 | binding | 1 µM | 100%
CN(C)C(=O)Cn1cc(-c2nc(C3(c4ccc(-c5cnc(N)nc5)cc4)CC3)no2)cn1 | cell-free assay, competition with immobilised ligand | 1 µM | 100%
Nc1ncc2c(n1)-c1c([nH]c3ccc(C#CC4CC4)cc13)CCCC2 | binding, competition with immobilised ligand | 1 µM | 80%
N[C@@H]1CCN(c2nccc(-c3cnn4ncccc34)n2)C1 | binding | 1 µM | 100%
COc1cnc(Nc2cccc(S(N)(=O)=O)c2)nc1N1CCN(c2ccccc2)C(=O)C1 | binding, competition with immobilised ligand | 1 µM | 100%
Cn1nc(C(=O)NCc2ccc(C(=O)O)cc2)cc1-c1ccc2[nH]ccc2c1 | cell-free assay, competition with immobilised ligand | 0.1 µM | 78%
CN(CCCC(F)(F)F)c1nccc(-c2cnn3ncccc23)n1 | binding | 1 µM | 96%
CCC(=O)N[C@H]1CC[C@@H](C(=O)N(C)c2ccc(-c3nc4ccccc4o3)cc2)C1 | cell-free assay, competition with immobilised ligand | 1 µM | 100%
COc1ncc2cc3ccccc3nc2c1C#N | cell-free assay, competition with immobilised ligand | 5 µM | 100%
